Assay outcomes: PubChem, several laboratories
ERa SRC1 inh – ER-alpha (human) coactivator binding inhibition | P03372 | AID 629 | TR-FRET ER-alpha LBD / SRC-1 peptide, estradiol-bound | inhibition, % at 25.6 µM | hit rate 1.7% among 86,000; in the data active = inhibition above about 50%;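 also: 0% = receptor plus peptide control and 100% = peptide only without receptor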
FAK inh – inhibitors of human focal adhesion kinase; Q05397; biochemical FAK kinase activity assay; inhibition, %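 (tested at 7 µM)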; hit rate 0.84% among 97,000; AID 727; in the data active = inhibition above about 19%;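 also: 0% = DMSO and 100% = reference compound high control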
Target sequence (Q05397 whole entry, looked up): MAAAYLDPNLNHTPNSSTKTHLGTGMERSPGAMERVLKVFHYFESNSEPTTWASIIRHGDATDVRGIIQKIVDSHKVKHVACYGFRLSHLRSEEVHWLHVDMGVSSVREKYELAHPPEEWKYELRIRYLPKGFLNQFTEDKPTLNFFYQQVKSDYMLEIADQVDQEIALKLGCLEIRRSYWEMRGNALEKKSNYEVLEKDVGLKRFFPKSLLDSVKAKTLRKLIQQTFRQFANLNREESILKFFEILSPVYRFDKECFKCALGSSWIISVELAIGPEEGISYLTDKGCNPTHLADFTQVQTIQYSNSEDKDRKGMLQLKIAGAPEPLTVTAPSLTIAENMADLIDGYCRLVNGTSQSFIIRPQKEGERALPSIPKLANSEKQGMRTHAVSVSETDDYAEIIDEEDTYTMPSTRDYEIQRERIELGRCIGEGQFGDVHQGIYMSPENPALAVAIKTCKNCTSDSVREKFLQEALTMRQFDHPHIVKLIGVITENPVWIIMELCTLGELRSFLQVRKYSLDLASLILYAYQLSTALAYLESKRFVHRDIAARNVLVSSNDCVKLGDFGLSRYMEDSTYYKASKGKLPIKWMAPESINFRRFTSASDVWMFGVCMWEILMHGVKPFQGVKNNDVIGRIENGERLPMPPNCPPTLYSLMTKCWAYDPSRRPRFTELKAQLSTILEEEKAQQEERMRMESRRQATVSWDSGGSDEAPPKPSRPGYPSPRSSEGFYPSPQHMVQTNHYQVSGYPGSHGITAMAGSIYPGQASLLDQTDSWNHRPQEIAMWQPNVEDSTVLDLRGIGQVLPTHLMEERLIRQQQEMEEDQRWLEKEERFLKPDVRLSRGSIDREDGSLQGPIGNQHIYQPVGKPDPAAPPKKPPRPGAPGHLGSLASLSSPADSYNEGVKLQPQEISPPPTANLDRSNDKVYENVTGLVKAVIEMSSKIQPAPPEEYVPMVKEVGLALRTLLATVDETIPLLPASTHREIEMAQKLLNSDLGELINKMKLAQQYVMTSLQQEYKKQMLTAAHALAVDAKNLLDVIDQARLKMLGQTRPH
ERa SRC1 pot – enhances coactivator binding to human estrogen receptor alpha. P03372. TR-FRET ERalpha-LBD/SRC-Cy5 coactivator binding, 2 h; 100 = basal binding, no effect. coactivator binding (% of control), % at 25.6 µM. hit rate 1.3% among 86,000; in the data active = activity above about 200%;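 also: binding measured in presence of low estradiol as agonist stimulus; 0% = peptide alone without receptor and 100% = receptor with peptide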
Rev-RRE block – disrupts HIV-1 Rev binding to RRE RNA; AID 704; hit rate 0.79% among 97,000; Rev peptide-RRE RNA binding, FRET; inhibition, % at 8 µM; P05866;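 active = inhibition above the screen-wide mean plus 3 SD, cut at about 35% in these data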;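 also: 0% = median DMSO wells and 100% = median Neomycin B control wells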
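assay system = Cy5-tagged RRE RNA duplex with fluorescein-tagged Rev peptide | incubation = 5 + 15 min at 25 °C | also added = labelled Rev peptide | measure = % inhibition of FRET ratio versus controls | benchmarks = DMSO wells as 0% and neomycin B wells as 100% inhibition | measured by = FRET fluorescence readout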
Smad3 FoxH1 inh – inhibitors of human Smad3 transcription factor binding; P84022; TR-FRET Smad3/Dy647-FoxH1 peptide binding, europium anti-His; inhibition, % at 25 µM; hit rate 0.29% among 88,000; AID 630;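 active = compounds that reduce the energy-transfer binding signal between the protein and its labelled peptide by more than half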;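 also: 0% = Smad3 plus labelled peptide maximal FRET and 100% = peptide-only background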
ERb SRC1 inh – ER-beta (human) coactivator binding inhibition. Q92731. TR-FRET ER-beta LBD / SRC1-Cy5 peptide binding; receptor agonist-loaded with 1 µM estradiol. inhibition, % at 25.6 µM. hit rate 1.3% among 86,000. AID 633;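 active = compounds whose percent inhibition of the receptor-coactivator binding signal exceeds about 50% in the single-dose screen, limit read from the data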;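 also: 0% = receptor plus peptide wells without compound and 100% = peptide-only wells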
Active calls of the source: *; . = no result given; [ ] = another dose, or the depositor's remark. Most compounds without a hit are left out; they make up all but 4% or so of the library.

SMILES | ERa SRC1 inh | FAK inh | ERa SRC1 pot | Rev-RRE block | Smad3 FoxH1 inh | ERb SRC1 inh
CCOC(=O)C1=C(C)NC(SCC(=O)Nc2nc(C)cs2)=C(C#N)C1c1cccs1 (stereo not given) | -7 | 0 | 72 | 8 | -3 | -2
Oc1ccccc1-c1nc(N2CCCC2)c2ccccc2n1 | 56*[fluorescence artefact?] | -1 | 217*[fluorescence artefact?] | 1 | 55*[fluorescence artefact?] | 56*[fluorescence artefact?]
CCn1c(Cc2ccc(OC)cc2)nnc1SCC(=O)N1CCN(c2ccccc2)CC1 | -8 | 0 | 591*[fluorescence artefact?] | 4 | 3 | -14
Cc1noc(C)c1S(=O)(=O)N(CC(=O)O)c1ccc2c(c1)OCO2 | 41 | -2 | 60 | 2 | -1 | 54*
COc1cc2cc(/C=C/C(=O)c3ccco3)c(Cl)nc2cc1OC | -7 | 2 | 98 | 79*[fluorescence artefact?] | -22 | -1
C[N+](C)(C)CC(=O)N/N=C/c1ccncc1 | . | . | . | . | 0 | .
O=C(c1sc2ccccc2c1Cl)N(Cc1cccs1)C1CCS(=O)(=O)C1 (stereo not given) | 58*[fluorescence artefact?] | -4 | 89 | 3 | -13 | 4
O=c1[nH]c2cc3c(cc2cc1C(c1nnnn1CC1CCCO1)N1CCCCCC1)OCCO3 (stereo not given) | 8 | -1 | 97 | 15 | 3 | -4
CN(C)c1nccc(Nc2ccccc2)c1C#N | 99*[fluorescence artefact?] | 0 | 126 | -2 | -10 | -12
O=C1CC(c2ccc(S(=O)(=O)NCCOc3ccccc3)cc2)CN1 (stereo not given) | 3 | 0 | 124 | 4 | 3 | 57*
O=C(O)c1c[nH]c2c(ccc3[nH]cc(C(=O)O)c(=O)c32)c1=O | . | . | . | . | 93* | .
CCOc1cc2[nH]c(=S)n(CCc3ccc(OC)c(OC)c3)c(=O)c2cc1OCC | 57*[fluorescence artefact?] | 2 | 62 | -1 | -8 | 31
COC(=O)c1sc(NC(=O)c2cnccn2)c(C(=O)OC)c1C | 52* | -5 | 119 | 1 | 1 | -2
O=C(Nc1cccc(C(F)(F)F)c1)c1ccc2nc(N3C(=O)CCC3=O)sc2c1 | . | -2 | . | 4 | . | .
CCCn1nnc(NC(=S)NC(=O)CC)n1 | . | -1 | . | 4 | . | .
Clc1cccc(-c2nn3c(-c4cccc(Cl)c4)nnc3s2)c1 | 20 | . | 296* | . | -4 | 32
CC(C)NC1(C(N)=O)CCN(Cc2ccccc2)CC1 | . | . | . | . | -5 | .
Nc1ccc(C(=O)C[C@H](N)C(=O)O)cc1O | . | . | . | . | 3 | .
Cc1sc2ncn(CC(=O)NCCc3ccccc3)c(=O)c2c1C | 15 | -2 | 101 | 1 | 7 | 18
Cc1oc(-c2ccccc2F)nc1CS(=O)(=O)CC(=O)NCCCc1ccccc1 | 0 | . | 110 | . | -3 | 11
COc1cc(CNCc2ccccn2)ccc1OCc1ccc(Cl)cc1Cl | . | 9 | . | 9 | . | .
Cc1cc(S(=O)(=O)N(Cc2ccc(F)cc2)CC2CCCO2)ccc1-n1cnnn1 (stereo not given) | -1 | -1 | 120 | 14 | 3 | 63*
CCOC(=O)C1=C(O)/C(=C/c2cn(CC(=O)NCC3CCCO3)c3ccccc23)SC1=Nc1ccc(C)cc1 (stereo not given) | 78* | 7 | 56 | 41* | -13 | 45
C=CCn1c(C)c(C(C)=O)c(N2CCCC2)nc1=S | -3 | -1 | 99 | 10 | -1 | 6
O=C(NC1CCSC1=O)c1cccc(C(=O)NC2CCSC2=O)c1 (stereo not given) | 23 | 4 | 208* | 7 | 4 | 11
SMILES | ERa SRC1 inh | FAK inh | ERa SRC1 pot | Rev-RRE block | Smad3 FoxH1 inh | ERb SRC1 inh
COc1cccc2cc(C(C)=O)c(=O)oc12 | -17 | 2 | 109 | 11 | 5 | -11
Cc1ccc(C(C)C)c(OCC(=O)OCc2c(C)noc2C)c1 | -5 | -7 | 134 | 4 | -10 | 51*[fluorescence artefact?]
CCS(=O)(=O)N1CCC(C(=O)N2CCc3ccccc3C2)CC1 | 9 | 6 | 245*[fluorescence artefact?] | 7 | 1 | -9
CCOc1ccc(OCC)c(NC(=O)Nc2ccc3c(c2)N(C)C(=O)CS3)c1 | -5 | 0 | 110 | 6 | -4 | -1
COC(=O)c1c(C)oc2ccc(N(C(=O)c3ccncc3)S(=O)(=O)c3ccccc3)cc12 | . | 11 | . | 1 | . | .
Clc1ccccc1N1CCN(c2ncnc3nc[nH]c23)CC1 | 6 | . | 99 | . | -11 | 0
O=C(Nc1cccc(C(F)(F)F)c1)c1cnc2n(c1=O)CCS2 | 2 | -9 | 285*[fluorescence artefact?] | 1 | 8 | 6
CCN1CCN(CC(=O)Nc2cccc(C)c2)C(=O)C1=O | -7 | -2 | 133 | 3 | 1 | -12
O=C(O)c1cc2ccccc2c(S(=O)(=O)O)c1O | . | . | . | . | 0 | .
Cc1ccc2c(c1)N(CC(=O)NC1CCC(C)CC1)C(=O)CO2 (stereo not given) | 3 | 1 | 120 | 2 | -12 | -4
COc1ccc(C2C(C#N)=C(C)NC3=C2C(=O)c2ccccc23)cc1 (stereo not given) | 7 | 2 | 126 | 5 | 12 | 3
O=C(CSc1ncnc2c1oc1ccccc12)N1CCCc2ccccc21 | 33 | -2 | 202*[fluorescence artefact?] | 2 | 16 | 39
COc1ccc(NC(=O)c2cn(-c3ccccc3)nc2-c2cc3ccccc3o2)cc1 | . | -5 | . | 7 | . | .
CC(C)c1cc(C(F)(F)F)nc(NNc2nc(C(C)C)cc(C(F)(F)F)n2)n1 | . | . | . | . | 16 | .
Cc1ccc(-n2c(-c3c(-c4ccccc4)noc3C)n[nH]c2=S)cc1 | -4 | -2 | 84 | 9 | 11 | -5
CCN(CC)CCc1c(C)[nH]c(C(=O)OCc2ccccc2)c1C | 96*[fluorescence artefact?] | 6 | 6 | 4 | 25 | 93*[fluorescence artefact?]
CC1=CC(C)(C)N2C(=O)C3(C(C#N)=C(N)Oc4cc(O)ccc43)c3c(C)c(C)cc1c32 (stereo not given) | 5 | -3 | 59 | 15 | 12 | 16
CCN1CCC2(CC1)C(C#N)=C(N)Oc1c2sc2nc(C)cc(C)c12 | -3 | 0 | 107 | 66* | -1 | -1
Cc1c(Cl)c(S(N)(=O)=O)cc2c1=NC=NS=2(=O)O | . | . | . | . | -11 | .
O=C(Nc1nnc(-c2ccco2)s1)C1CCCCC1 | 10 | -4 | 160 | 2 | -11 | 10
NC(=S)Nc1cccc2cc3ccccc3cc12 | . | 1 | . | 102*[fluorescence artefact?] | . | .
C[C@@]1(C(=O)O)CCC[C@@H]1C(=O)O | . | . | . | . | 15 | .
CC(C)CN(CCC(=O)O)CC(C)C | -2 | -2 | 110 | 15 | 0 | 60*
O=C(COC(=O)c1cccc(S(=O)(=O)N2CCc3ccccc3C2)c1)NCc1ccco1 | 65* | . | 71 | . | 6 | 53*
Cc1ccc(NC(=O)c2sc3nc4c(c(-c5ccco5)c3c2N)CCC4)cc1 | 59* | 1 | 72 | 18 | 0 | 43
